# Experimental data: article PMC11162967 (International Journal of Nanomedicine, 2024)
# Experiments:
# [1] = Saturated solubility; assay type: physicochemical; conditions: ultrapure water
# Summary of the method: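 Excess test material added to 5 mL ultrapure water, shaken 24 h at 37°C. Undissolved drug removed by centrifugation (12,000 rpm, 30 min) and 0.22 μm filtration. Filtrate concentration measured by HPLC. n=3, mean ± SD.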
# [2] = In vitro dissolution; assay type: physicochemical; conditions: 37°C
# [3] = test system: Caco-2 cells; assay: Cellular uptake in Caco-2 cell monolayer; assay type: in vitro ADME; conditions: Caco-2, 30 μM luteolin, 37°C, 4 h
# [4] = test system: Caco-2 cells; assay: Cellular uptake mechanisms with endocytosis inhibitors; assay type: in vitro ADME
# Summary of the method: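 Caco-2 cells seeded at 2.5×10^4 per well, cultured 14 days. Then rinsed and given test compound at 30 μM luteolin, 4 h at 37°C. Washed, lysed by ultrasonication, luteolin by HPLC normalised to BCA protein. Compared with uninhibited control.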
# [5] = test system: Caco-2 cells; assay: Cytotoxicity study on Caco-2 cells; assay type: cell-based; conditions: under the experimental conditions (Figure S4)
# [6] = test system: HUA model mice; assay: Anti-hyperuricemia study in HUA mice model; assay type: in vivo, ICR mice; conditions: oral 30 mg/kg luteolin for 2 weeks, compared with HUA group
# Summary of the method: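 Male ICR mice, n=8 per group. Hyperuricemia induced by daily intraperitoneal potassium oxonate 300 mg/kg plus hypoxanthine 300 mg/kg in normal saline for seven consecutive days. Test compound given by gavage in normal saline at 30 mg/kg luteolin-equivalent for 2 weeks, including 1-week pretreatment. Vehicle and febuxostat 10 mg/kg (oral, one week) controls. Serum uric acid measured by commercial kit at end; one-way ANOVA.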
compound,measurement,setting,value
"O=c1cc(-c2ccc(O)c(O)c2)oc2cc(O)cc(O)c12 [LUT, Luteolin]",solubility at 24 h,[1],0.94 ± 0.07 µg/mL
same,drug dissolved (cumulative dissolution),"[2]; SGF pH 1.2 with 0.5% Tween 80, within 3 min",25.78%
same,drug dissolved (cumulative dissolution),"[2]; SIF pH 6.8 with 0.5% Tween 80, within 3 min",48.47%
same,cellular uptake,[3],25.89 ± 4.94 μg luteolin/mg cellular protein
same,"effect of chlorpromazine, indomethacin, or colchicine on cellular uptake",[4]; Caco-2 pretreated with inhibitor 1 h,no significant change
same,effect of sodium azide on cellular uptake,[4]; Caco-2 pretreated with sodium azide 650 μg/mL 1 h,significantly reduced
same,viability of Caco-2 cells,[5],did not affect the viability
same,serum UA level reduction,[6],51.67%
